Data set [1] addresses T1, Glutamate NMDA receptor; GRIN1/GRIN2A (Homo sapiens, UniProt Q05586+Q12879). As to the kind of experiment: Positive allosteric modulation of recombinant human GluN1/GluN2A receptor stably expressed in HEK293 cells assessed as increase in glycine/L-glutamate-induced channel current at -70 mV holding potential by IonWork […] method. Format: cell-based. The procedure, abridged:
(§1)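 Stable HEK293 lines expressing GluN1/GluN2A or GluN1/GluN2B, measured by automated whole-cell patch clamp (Ionworks Barracuda). Cells were held at -70 mV and stepped to -45 mV during agonist application (EC20 L-glutamate plus 50 µM glycine). The test article was first pre-applied alone for 5 min, then co-applied with agonist to record potentiation. Concentration-response percent potentiation gave EC50 and Emax.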

The target of data set [2] is T1, Glutamate NMDA receptor; GRIN1/GRIN2A. As to the kind of experiment: Positive allosteric modulation of recombinant human GluN1/GluN2A receptor stably expressed in HEK293 cells assessed as increase in glycine/L-glutamate-induced channel current at -70 mV holding potential by IonWork […] method relative to control. Type of data set: cell-based. The procedure, abridged:
as §1

For data set [3], the target named is T2, Glutamate NMDA receptor; GRIN1/GRIN2B (Homo sapiens, UniProt Q05586+Q13224). As to the kind of experiment: Positive allosteric modulation of recombinant human GluN1/GluN2B receptor stably expressed in HEK293 cells assessed as increase in glycine/L-glutamate-induced channel current at -70 mV holding potential by IonWork […] method. Format: cell-based. In a few lines: as §1

The nature of data set [4]: Stability in human liver microsomes. Format: ADME, Microsome. Conditions: read-out: Stability.
Data set [5] can be described thus: Stability in rat liver microsomes. The conditions noted are these: read-out: Stability. Format: ADME, Microsome.
Data set [6] has as its target T2, Glutamate NMDA receptor; GRIN1/GRIN2B. As to the kind of experiment: Positive allosteric modulation of recombinant human GluN1/GluN2B receptor stably expressed in HEK293 cells assessed as increase in glycine/L-glutamate-induced channel current at -70 mV holding potential by IonWork whole cell patch clamp method relative to control.

As for `C[C@H](CC[C@H](O)C(F)(F)F)[C@H]1CC[C@H]2[C@@H]3CC=C4C[C@@](C)(O)CC[C@]4(C)[C@H]3CC[C@]12C`, the EC50 was 220 nM in data set [1] and 110 nM in data set [3]. The Emax in data set [2] stood at 260%; in data set [6], 170%. Moreover, the figures for the microsomal CLint in data set [4] and in data set [5] were 4 µL/min/mg and 12 µL/min/mg, respectively.
Consider `CC(C)[C@H](O)CC[C@@H](C)[C@H]1CC[C@H]2[C@@H]3CC=C4C[C@@H](O)CC[C@]4(C)[C@H]3CC[C@]12C`, for which the EC50 turned out to be 37 nM in data set [1] and 55 nM in data set [3]. Moreover, the Emax stood at 220% in data set [2] and 140% in data set [6]. In addition, the microsomal CLint in data set [4] stood at 28 µL/min/mg; in data set [5] it was 93 µL/min/mg.
Consider `C[C@H](CCC1(O)CC1)[C@H]1CC[C@H]2[C@@H]3CC=C4C[C@@](C)(O)CC[C@]4(C)[C@H]3CC[C@]12C`, for which the figures for the EC50 in data set [1] and in data set [3] were 80 nM and 410 nM, respectively. The Emax in data set [2] was 300%; in data set [6], 180%. The figures for the microsomal CLint in data set [4] and in data set [5] were 6 µL/min/mg and 23 µL/min/mg, respectively.
As to `C[C@H](CC[C@H](O)C1CC1)[C@H]1CC[C@H]2[C@@H]3CC=C4C[C@@](C)(O)CC[C@]4(C)[C@H]3CC[C@]12C`, the EC50 was 320 nM in data set [1] and 170 nM in data set [3]. Further, the values for the Emax in data set [2] and in data set [6] were 230% and 150%, respectively. For the same molecule, the figures for the microsomal CLint in data set [4] and in data set [5] were under 10 µL/min/mg and 28 µL/min/mg, respectively.
Consider `C[C@H](CC[C@@H](C)O)[C@H]1CC[C@H]2[C@@H]3CC=C4C[C@@](C)(O)CC[C@]4(C)[C@H]3CC[C@]12C`, for which the EC50 in data set [1] and in data set [3] was over 10000 nM in each case. For the same molecule, the microsomal CLint in data set [4] is 11 µL/min/mg; in data set [5], 67 µL/min/mg.
Consider `COC(C)(C)CC[C@@H](C)[C@H]1CC[C@H]2[C@@H]3CC=C4C[C@@](C)(O)CC[C@]4(C)[C@H]3CC[C@]12C`, for which the EC50 in data set [1] and in data set [3] was over 10000 nM each time.
`CC(C)(O)CCC[C@H]1CC[C@H]2[C@@H]3CC=C4C[C@@](C)(O)CC[C@]4(C)[C@H]3CC[C@]12C`: the EC50 in data set [1] was determined as 550 nM; in data set [3], 160 nM. Moreover, the Emax in data set [2] and in data set [6] was 120% throughout.
`C[C@H](CCCO)[C@H]1CC[C@H]2[C@@H]3CC=C4C[C@@H](O)CC[C@]4(C)[C@H]3CC[C@]12C`: the EC50 is 3000 nM in data set [1] and over 10000 nM in data set [3]. The Emax in data set [2] stood at 290%. Moreover, the microsomal CLint is 13 µL/min/mg in data set [4] and 25 µL/min/mg in data set [5].
For `C[C@@H]([C@H]1CC[C@H]2[C@@H]3CC=C4C[C@@H](O)CC[C@]4(C)[C@H]3CC[C@]12C)C(C)(C)O`, the concentration giving a half-maximal response (EC50) in data set [1] and in data set [3] was over 10000 nM in each case. Moreover, the microsomal CLint is 6 µL/min/mg in data set [4] and 48 µL/min/mg in data set [5].
`C[C@H](CCC(C)(C)O)[C@H]1CC[C@H]2[C@@H]3CC=C4C[C@](C)(O)CC[C@]4(C)[C@H]3CC[C@]12C`: the values for the EC50 in data set [1] and in data set [3] were over 10000 nM and 3900 nM, respectively. Also, the Emax in data set [6] came out at 160%.
Turning to `C[C@H](O)CC[C@@H](C)[C@H]1CC[C@H]2[C@@H]3CC=C4C[C@@](C)(O)CC[C@]4(C)[C@H]3CC[C@]12C`, the EC50 in data set [1] was over 10000 nM; in data set [3], 3000 nM. Also, the microsomal CLint in data set [4] is under 10 µL/min/mg; in data set [5], 56 µL/min/mg. In addition, the Emax in data set [6] amounted to 50%.
With `C[C@H](CC(C)(C)O)[C@H]1CC[C@H]2[C@@H]3CC=C4C[C@@H](O)CC[C@]4(C)[C@H]3CC[C@]12C`, the EC50 in data set [1] and in data set [3] was over 10000 nM each time. Besides, the microsomal CLint in data set [4] was determined as 18 µL/min/mg; in data set [5] it was 63 µL/min/mg.
Take `C[C@@H](CCC(C)(C)O)[C@H]1CC[C@H]2[C@@H]3CC=C4C[C@@](C)(O)CC[C@]4(C)[C@H]3CC[C@]12C`: the EC50 in data set [1] and in data set [3] was over 10000 nM each time.
